Measurements published in ChEMBL document CHEMBL1129974, “Discovery of HIV-1 integrase inhibitors by pharmacophore searching” (J Med Chem, 1997).

Legend:
[1] = biological target: Human immunodeficiency virus type 1 integrase (Human immunodeficiency virus 1) (UniProt Q7ZJM1); experiment: Percentage inhibition was obtained by performing in vitro assay on purified recombinant integrase by 3''-processing method at 100 micro g/mL (experiment 1)
How it was run: (§1)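 Single concentration of 100 µg/mL tested. Recombinant HIV-1 integrase (200 nM final) preincubated with compound for 30 min at 30 °C in Mn2+/DMSO buffer, then reacted for 60 min with 20 nM 5′-32P-labeled 21-mer LTR duplex. Gel and phosphorimager quantitation of 19-mer 3′-processing and strand transfer products. %I = 100×[1−(D−C)/(N−C)], relative to DNA-alone and DNA+integrase controls.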

[2] = biological target: Human immunodeficiency virus type 1 integrase (Human immunodeficiency virus 1) (UniProt Q7ZJM1); experiment: Percentage inhibition was obtained by performing in vitro assay on purified recombinant integrase by 3''-processing method at 100 micro g/mL (experiment 2); how it was run: as §1
[3] = biological target: Human immunodeficiency virus type 1 integrase (Human immunodeficiency virus 1) (UniProt Q7ZJM1); experiment: Percentage inhibition was obtained by performing in vitro assay on purified recombinant integrase by strand transfer method at 100 micro g/mL (experiment 1); how it was run: as §1
[4] = biological target: Human immunodeficiency virus type 1 integrase (Human immunodeficiency virus 1) (UniProt Q7ZJM1); experiment: Percentage inhibition was obtained by performing in vitro assay on purified recombinant integrase by strand transfer method at 100 micro g/mL (experiment 2); how it was run: as §1
[5] = biological target: T1, Human immunodeficiency virus type 1 integrase (Human immunodeficiency virus 1, UniProt Q7ZJM1); experiment: Inhibitory concentration against purified recombinant integrase by strand transfer in vitro assay (experiment 1)
How it was run: (§2)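 Recombinant wild-type HIV-1 integrase, final 200 nM, preincubated with inhibitor for 30 min at 30 °C. Buffer: 50 mM NaCl, HEPES/MOPS, 7.5 mM MnCl2 when specified, 10% DMSO, 10% glycerol, BSA, 2-mercaptoethanol. Then 20 nM 5′-32P-labeled 21-mer U5 LTR duplex (AE117/AE118) added for 60 min. Products separated on denaturing 20% urea gel and quantified by phosphorimager. 3′-processing (19-mer) and strand transfer products read in one reaction. IC50 read from plot of concentration vs percent inhibition, several concentrations.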

[6] = biological target: T1, Human immunodeficiency virus type 1 integrase; experiment: Inhibitory concentration against purified recombinant integrase by strand transfer in vitro assay (experiment 2); how it was run: as §2
[7] = biological target: T1, Human immunodeficiency virus type 1 integrase; experiment: Inhibitory concentration against purified recombinant integrase by 3'-processing in 3D search (experiment 1); how it was run: as §2
[8] = biological target: T1, Human immunodeficiency virus type 1 integrase; experiment: Inhibitory concentration against purified recombinant integrase by 3'-processing in 3D search (experiment 2); how it was run: as §2
[9] = biological target: T1, Human immunodeficiency virus type 1 integrase; experiment: Inhibitory concentration against purified recombinant integrase by 3'-processing in vitro assay (experiment 2); how it was run: as §2
[10] = biological target: T1, Human immunodeficiency virus type 1 integrase; experiment: Inhibitory concentration against purified recombinant integrase by strand transfer 3D search (experiment 1); how it was run: as §2
[11] = biological target: T1, Human immunodeficiency virus type 1 integrase; experiment: Inhibitory concentration against purified recombinant integrase by strand transfer 3D search (experiment 2); how it was run: as §2
[12] = biological target: T1, Human immunodeficiency virus type 1 integrase; experiment: Inhibitory concentration against purified recombinant integrase by 3'-processing in vitro assay (experiment 1); how it was run: as §2
[13] = biological target: T1, Human immunodeficiency virus type 1 integrase; experiment: Inhibitory concentration against purified recombinant integrase by strand transferrin vitro assay; how it was run: as §2
[14] = biological target: T1, Human immunodeficiency virus type 1 integrase; experiment: Inhibitory concentration against purified recombinant integrase by 3'-processing in 3D search
[15] = biological target: T1, Human immunodeficiency virus type 1 integrase; experiment: Inhibitory concentration against purified recombinant integrase by 3'-processing in vitro assay
[16] = biological target: T1, Human immunodeficiency virus type 1 integrase; experiment: (§3) Inhibitory concentration against purified recombinant integrase by strand transfer 3D search; how it was run: as §2
[17] = biological target: T1, Human immunodeficiency virus type 1 integrase; experiment: as §3; remark: listed apart in the source
[18] = biological target: T1, Human immunodeficiency virus type 1 integrase; experiment: Inhibitory concentration against purified recombinant integrase by strand transfer in vitro assay

T1 sequence (Q7ZJM1 whole entry): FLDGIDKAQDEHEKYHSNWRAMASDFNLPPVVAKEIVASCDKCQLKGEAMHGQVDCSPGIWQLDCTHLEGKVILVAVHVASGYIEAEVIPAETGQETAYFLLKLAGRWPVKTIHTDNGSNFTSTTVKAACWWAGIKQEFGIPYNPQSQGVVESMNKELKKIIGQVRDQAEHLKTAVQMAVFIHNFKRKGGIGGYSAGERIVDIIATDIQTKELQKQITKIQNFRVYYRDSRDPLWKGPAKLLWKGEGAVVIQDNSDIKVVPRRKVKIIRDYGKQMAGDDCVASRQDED
Sequence of Human immunodeficiency virus type 1 integrase (Human immunodeficiency virus 1) (Q7ZJM1 as listed by the source): as the sequence (Q7ZJM1 whole entry) above

Question: With `O=C(OCCO)c1ccccc1O` as the compound, how does the inhibition [1] read?
Answer: 10.9%

Question: What about the inhibition [2] of the same compound?
Answer: 2.6%

Question: And the inhibition [3]?
Answer: 17.1%

Question: What about the inhibition [4] of the same compound?
Answer: 18.9%

Question: `O=C(CC(O)c1cccnc1)CC(O)c1cccnc1` (centres undefined) was tested. Which inhibition [1] did it give?
Answer: 22.5%

Question: What about the inhibition [2] of the same compound?
Answer: 19.1%

Question: And the inhibition [3]?
Answer: 48.1%

Question: And the inhibition [4]?
Answer: 43.2%

Question: What does the source list for `COc1cc(N)ccc1C(=O)NC(CCC(=O)O)C(=O)O` (centres undefined)?
Answer: IC50 [5]: 203 µM; IC50 [6]: 271 µM; IC50 [7]: 230 µM; IC50 [8]: 270 µM; IC50 [9]: 271 µM; IC50 [10]: 203 µM; IC50 [11]: 270 µM; IC50 [12]: 228 µM

Question: For `O=C(CCCCC(=O)c1ccc(O)cc1O)OCCO`, which IC50 [5] is on record?
Answer: 185 µM

Question: And the IC50 [6]?
Answer: 233 µM

Question: What about the IC50 [7] of the same compound?
Answer: 294 µM

Question: And the IC50 [8]?
Answer: 368 µM

Question: And the IC50 [9]?
Answer: 367 µM

Question: And the IC50 [10]?
Answer: 184 µM

Question: And the IC50 [11]?
Answer: 234 µM

Question: What about the IC50 [12] of the same compound?
Answer: 294 µM

Question: With `C[C@H]1C(=O)c2c(cc(O)c(C3OC(CO)C(O)C(O)C3O)c2O)OC1c1ccc(O)c(O)c1` (some centres undefined) as the compound, how does the IC50 [5] read?
Answer: 103 µM

Question: What about the IC50 [6] of the same compound?
Answer: 47.6 µM

Question: And the IC50 [7]?
Answer: 177 µM

Question: What about the IC50 [8] of the same compound?
Answer: 125 µM

Question: What about the IC50 [9] of the same compound?
Answer: 124 µM

Question: What about the IC50 [10] of the same compound?
Answer: 103 µM

Question: And the IC50 [11]?
Answer: 47.4 µM

Question: What about the IC50 [12] of the same compound?
Answer: 177 µM

Question: How did the inhibition [1] turn out when `O=C(N/N=C/c1ccccc1O)C(O)(c1ccccc1)c1ccccc1` was run?
Answer: 34.7%

Question: And the inhibition [2]?
Answer: 56.7%

Question: And the inhibition [3]?
Answer: 70.5%

Question: What about the inhibition [4] of the same compound?
Answer: 74.1%

Question: Which results are given for `O=C(NO)/C(CC(=O)c1ccc(O)cc1O)=N\O`?
Answer: IC50 [5]: 16.5 µM; IC50 [6]: 35.8 µM; IC50 [7]: 29.9 µM; IC50 [8]: 70.8 µM; IC50 [9]: 71.3 µM; IC50 [10]: 16.5 µM; IC50 [11]: 35.8 µM; IC50 [12]: 29.9 µM

Question: `O=C(N/N=C/c1ccc(O)cc1O)N/N=C/c1ccc(O)cc1O` was tested. Which IC50 [13] did it give?
Answer: 20.6 µM

Question: What about the IC50 [14] of the same compound?
Answer: 26.3 µM

Question: And the IC50 [15]?
Answer: 26 µM

Question: And the IC50 [16]?
Answer: 20.6 µM

Question: Which inhibition [1] does the source give for `Cc1cc(CC(=O)NCCO)n(CCO)c(=O)c1` here?
Answer: 45.3%

Question: And the inhibition [2]?
Answer: 30.3%

Question: What about the inhibition [3] of the same compound?
Answer: 90.6%

Question: And the inhibition [4]?
Answer: 47.9%

Question: With `CCN(CC)CCCC(C)Nc1cc(F)cc2cccnc12` (centres undefined) as the compound, how does the inhibition [1] read?
Answer: 36.5%

Question: What about the inhibition [2] of the same compound?
Answer: 41.2%

Question: And the inhibition [3]?
Answer: 27.6%

Question: And the inhibition [4]?
Answer: 48.9%

Question: How did the inhibition [1] turn out when `O=C(CC(=O)Nc1ccccc1O)Nc1ccccc1O` was run?
Answer: 23.1%

Question: What about the inhibition [2] of the same compound?
Answer: 17.6%

Question: What about the inhibition [3] of the same compound?
Answer: 57.2%

Question: What about the inhibition [4] of the same compound?
Answer: 37%

Question: `O=C(NCO)NCOCn1c(=O)n(CO)c(=O)n(CO)c1=O` was tested. Which IC50 [14] did it give?
Answer: 5.29 µM

Question: What about the IC50 [15] of the same compound?
Answer: 5.3 µM

Question: What about the IC50 [17] of the same compound?
Answer: 4.98 µM

Question: And the IC50 [18]?
Answer: 5 µM
